In ChEMBL document CHEMBL5034049, “Flavonol-Based Carbon Monoxide Delivery Molecule with Endoplasmic Reticulum, Mitochondria, And Lysosome Localization” (ACS Med Chem Lett, 2022):
Calls of active or inactive are those of the source. The calls are words filed in the database; no cut-off is given here.

How the values were obtained:
A549 [1] = assay: Cytotoxicity against human A549 cells assessed as reduction in cell viability incubated for 24 hrs under dark condition by MTT assay; assay type: cell-based; details: A549, 24 h
HFL1 [2] = assay: Cytotoxicity against human HFL1 cells assessed as reduction in cell viability incubated for 24 hrs under dark condition by MTT assay; assay type: cell-based; details: HFL1, 24 h
RAW264.7 [3] = assay: Cytotoxicity against mouse RAW264.7 cells assessed as reduction in cell viability incubated for 24 hrs under dark condition by MTT assay; assay type: cell-based; details: RAW264.7, 24 h
A549 [4] = assay: Cytotoxicity against human A549 cells assessed as inhibition of cell viability preincubated under visible light-induced CO release condition for 1 hr followed by incubation with drug for 23 hrs by MTT assay; assay type: functional, cell-based
RAW264.7 [5] = assay: Antiinflammatory activity against LPS-stimulated mouse RAW264.7 cells assessed as inhibition of TNF-alpha production incubated for 4 hrs followed by illumination with blue LED array for 1 hr and later incubated for 6 hrs under dark conditions followed by LPS stimulation for 1 hr by ELISA; assay type: functional, cell-based; details: time 12.0 hrs
Summary of the method: (§1)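 TNF-α suppression in RAW 264.7 macrophages challenged with LPS. Dark and illuminated treatments run as independent experiments. Mean ± SEM from three independent experiments, compared with the LPS positive control and with the matching non-illuminated treatment.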

A549 [6] = assay: Cytotoxicity against human A549 cells assessed as reduction in cell viability up to 100 uM incubated for 24 hrs under dark condition by MTT assay; assay type: cell-based; details: a549, 24 h
HFL1 [7] = assay: Cytotoxicity against human HFL1 cells assessed as reduction in cell viability up to 100 uM incubated for 24 hrs under dark condition by MTT assay; assay type: cell-based; details: hfl1, 24 h
RAW264.7 [8] = assay: Cytotoxicity against mouse RAW264.7 cells assessed as reduction in cell viability up to 100 uM incubated for 24 hrs under dark condition by MTT assay; assay type: cell-based; details: raw264.7, 24 h
[9] = Drug uptake in human HFL1 cells at 1 uM after 4 hrs by Hoechst 33258 staining based fluorescence microscopic analysis; assay type: ADME, cell-based; details: hfl1, 4 h
[10] = Drug uptake in mouse RAW264.7 cells at 5 uM after 4 hrs by Hoechst 33258 staining based fluorescence microscopic analysis; assay type: ADME, cell-based; details: raw264.7, 4 h
[11] = Drug uptake in endoplasmic reticulum of human A549 cells at 25 uM measured after 1 hr by ER-Tracker Red based confocal microscopic analysis; assay type: ADME; details: a549, 1 h
Summary of the method: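 A549 cells treated 1 h at 25 μM (vehicle 0.4% DMSO), then counterstained with Hoechst 33342 and ER-Tracker Red. Imaged by confocal microscopy. Overlap given as Pearson's colocalization coefficient, mean ± SEM over 27 cells examined individually across three separate experiments. Line intensity profiles of regions of interest taken over 20 μm.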

[12] = Drug uptake in mitochondria of human A549 cells at 25 uM measured after 1 hr by MitoTracker Deep Red based confocal microscopic analysis; assay type: ADME; details: a549, 1 h
[13] = Drug uptake in lysosome of human A549 cells at 25 uM measured after 1 hr by LysoTracker Red based confocal microscopic analysis; assay type: ADME, subcellular; details: a549, 1 h
RAW264.7 [14] = assay: Antiinflammatory activity against LPS-stimulated mouse RAW264.7 cells assessed as inhibition of TNF-alpha production at 40 nM incubated for 10 hrs under dark conditions followed by LPS stimulation for 1 hr by ELISA; assay type: functional, cell-based; details: time 11.0 hrs; summary of the method: as §1
[15] = Drug uptake in human A549 cells assessed as clustering of emission at 1 uM after 1 hr by confocal microscopy; assay type: ADME, cell-based; details: a549, 1 h
Summary of the method: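 A549 cells exposed 1 h at 1 μM with a media control. Hoechst nuclear counterstain. Confocal imaging at 63×, compound emission read in the green channel.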

[16] = Drug uptake in human A549 cells at 1 uM after 4 hrs by Hoechst 33342 staining based fluorescence microscopic analysis; details: a549, 4 h

Q: With `O=c1c(O)c(-c2ccccc2)oc2cc3ccccc3cc12` as the molecule, how does the IC50 (A549 [1]) read?
A: 80.2 µM

Q: What about the IC50 (HFL1 [2]) of the same molecule?
A: 65.1 µM

Q: And the IC50 (RAW264.7 [3])?
A: 47.7 µM

Q: And the IC50 (A549 [4])?
A: 76.1 µM

Q: What about the Activity (RAW264.7 [5]) of the same molecule?
A: Active

Q: For `CCN(CC)c1ccc(C(=O)Oc2cc3ccccc3cc2C(=O)O)cc1`, which Activity (A549 [6]) is on record?
A: Non-Toxic

Q: What about the Activity (HFL1 [7]) of the same molecule?
A: Non-Toxic

Q: And the Activity (RAW264.7 [8])?
A: Non-Toxic

Q: Which Drug uptake [9] does the source give for `CCN(CC)c1ccc(-c2oc3cc4ccccc4cc3c(=O)c2O)cc1` here?
A: Active

Q: What about the IC50 (A549 [1]) of the same molecule?
A: > 100 µM

Q: What about the IC50 (RAW264.7 [3]) of the same molecule?
A: 67.2 µM

Q: What about the Activity (A549 [6]) of the same molecule?
A: Non-Toxic

Q: And the Activity (HFL1 [7])?
A: Non-Toxic

Q: What about the Drug uptake [10] of the same molecule?
A: Active

Q: And the Drug uptake [11]?
A: Active

Q: And the Drug uptake [12]?
A: Active

Q: And the Drug uptake [13]?
A: Active

Q: What about the Activity (RAW264.7 [14]) of the same molecule?
A: Active

Q: What about the IC50 (A549 [4]) of the same molecule?
A: 10.7 µM

Q: What about the Drug uptake [15] of the same molecule?
A: Active

Q: And the Activity (RAW264.7 [5])?
A: Active

Q: What about the Drug uptake [16] of the same molecule?
A: Active

Q: With `O=C(NCC[P+](c1ccccc1)(c1ccccc1)c1ccccc1)c1ccc(-c2oc3cc4ccccc4cc3c(=O)c2O)cc1` as the molecule, how does the IC50 (A549 [1]) read?
A: 14.1 µM

Q: And the IC50 (A549 [4])?
A: 4.6 µM

Q: With `O=C(Oc1cc2ccccc2cc1C(=O)O)c1ccccc1` as the molecule, how does the Activity (A549 [6]) read?
A: Non-Toxic

Q: And the Activity (HFL1 [7])?
A: Non-Toxic

Q: What about the Activity (RAW264.7 [8]) of the same molecule?
A: Non-Toxic
